Screens from PubChem BioAssay.
S1P3 antagonist: S1P3 (human) receptor antagonism; 170,000 compounds, 0.27% hits; inhibition, % at 4.98 µM; Q99500; CHO S1P3 NFAT-BLA reporter, FRET fluorescence, antagonist mode; AID 485;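 active = inhibition above the plate cutoff, the mean inhibition of test wells on that plate plus 3 SD, cut at about 28% in these data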;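 also: cells challenged with S1P at its EC80 of 0.8 µM; blue over green emission ratio from cleaved BLA substrate after 4 h stimulation; 0% = S1P-stimulated wells and 100% = unstimulated DMSO-only wells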
Target sequence (Q99500 whole entry, looked up): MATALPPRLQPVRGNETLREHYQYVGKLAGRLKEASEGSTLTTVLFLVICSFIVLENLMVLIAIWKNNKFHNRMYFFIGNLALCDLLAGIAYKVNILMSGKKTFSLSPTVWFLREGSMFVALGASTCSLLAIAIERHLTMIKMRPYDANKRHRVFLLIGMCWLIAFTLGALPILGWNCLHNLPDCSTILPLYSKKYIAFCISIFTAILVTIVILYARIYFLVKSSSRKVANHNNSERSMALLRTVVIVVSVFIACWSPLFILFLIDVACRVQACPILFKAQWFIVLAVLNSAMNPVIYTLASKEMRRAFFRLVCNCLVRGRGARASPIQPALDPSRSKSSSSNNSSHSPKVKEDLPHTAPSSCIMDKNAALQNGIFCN
T cell modulator: T cell immune modulation candidate. 330,000 compounds, 0.068% hits. response (vesicle binding), % at 7 µM. 2C CD8+ T cell-vesicle binding, flow cytometry; active compounds read low;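 active = response, share of CD8 T cells binding vesicles, and their 90th percentile fluorescence all below set limits, cut at about 80% in these data, passing the limit was not always enough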;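 also: values below 100% mean blocked vesicle binding to the CD8+ T cells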
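Incubation: binding step 1.5 h, 37 °C, antibody labelling 20 min, ice; system: murine 2C transgenic CD8+ T lymphocytes; technique: cytometric PE anti-B7-1 and Alexa647 anti-CD8 signals after 1% paraformaldehyde fixation; also added: QL9-charged Drosophila Ld/ICAM-1/B7-1 vesicles; control set: naked versus QL9-loaded vesicles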
Yeast superoxide: caloric restriction mimetics inhibiting age-related superoxide in yeast. superoxide response (% of plate mean), % at 10 µM. S. cerevisiae aged cells, superoxide DHE fluorescence; active compounds read low. AID 2690. 330,000 compounds, 0.18% hits;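 active = superoxide response under a set limit, about three screen SD below normal, cut at about 65% in these data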;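 also: yeast aged for seven days with compound at 30 °C before DHE staining; 100% = average MFI of all compound-treated wells on the plate with controls excluded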
Superoxide pick: confirmation of caloric restriction mimetics inhibiting yeast age-related superoxide | shares compounds with Yeast superoxide | S. cerevisiae aging, superoxide DHE fluorescence; active compounds read low | superoxide response (% of plate), % at 10 µM | 850 compounds, 1% hits | AID 434994;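 active = superoxide signal below 65% of the plate average of sample wells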;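 also: cells aged with compound for 7 days at 30 degrees C before staining; 100% equals mean DHE fluorescence of all compound wells on the plate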
DHE fluor count: counter-screen for compounds affecting DHE oxidation and fluorescence in yeast. shares compounds with Yeast superoxide. S. cerevisiae BY4741, flow cytometry; active compounds read low. fluorescence response, % at 10 µM. 850 tested, under 10 active;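 active = fluorescence response below 15%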;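 also: percent of the mean fluorescence averaged over all compound wells on the plate; lower means stronger quenching of DHE signal or ROS scavenging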
Starred values were filed as active, the others as inactive; i = inactive; · = no result shown. This is a sample that favours compounds with a hit; in the whole collection about 0.41% have one here.

SMILES	S1P3 antagonist	T cell modulator	Yeast superoxide	Superoxide pick	DHE fluor count
CC(=O)O[C@H]1C[C@@H]2CC[C@@H]3[C@H](CC[C@@]4(C)[C@H]3C[C@H]([N+]3(C)CCCCC3)[C@@H]4OC(C)=O)[C@@]2(C)C[C@@H]1[N+]1(C)CCCCC1	·	431.0	86.6	·	·
Cc1ccc2cc(NC(=O)c3ccccc3C)ccc2n1	·	193.0	116.0	·	·
COc1ccccc1N1CCN(C2CCCN(S(=O)(=O)c3ccccc3)C2)CC1 (stereo not given)	·	278.3	95.2	·	·
C=CCOn1c(=O)c(-c2ccc(OC)c(OC)c2)[n+]([O-])c2ccccc21	·	284.3	77.0	·	·
OC(COCC(F)(F)C(F)(F)C(F)(F)C(F)F)Cn1c2ccccc2c2ccccc21 (stereo not given)	-5.9	198.2	138.6	99.5	105.4
CCN(CC(O)Cn1c2ccccc2c2ccccc21)S(=O)(=O)c1ccc(F)cc1 (stereo not given)	·	294.8	107.0	·	·
Cn1nc(C(=O)OCC(=O)Nc2ccccc2OC(F)F)c2ccccc2c1=O	·	275.4	99.6	·	·
O=C(O)c1ccc(NS(=O)(=O)c2cc(Cl)ccc2Cl)cc1	-24.0	131.9	104.8	113.9	118.5
Cn1c(CO)nc2c3ccccc3ccc21	·	207.5	111.4	·	·
COc1c(O)c(=O)n2c3ccccc3c3ccnc1c32	·	546.3	62.4*	88.6	95.2
CCn1c(=O)c(C(=O)NNC(=O)c2ccc(Cl)cc2Cl)c(O)c2ccccc21	·	i	74.1	·	·
C=CCOc1cccc(CNCc2ccncc2)c1	·	149.0	100.1	·	·
Cc1ccc(OCC(O)Cn2c3ccccc3c3ccccc32)cc1 (stereo not given)	·	386.7	99.5	·	·
COc1ccc(CCNC(=O)CCc2nnc(Cc3ccc4c(c3)OCO4)o2)c(OC)c1	·	196.3	105.5	·	·
N#Cc1ccc(Nc2ccccc2)c(N)c1	·	227.7	60.8*	93.3	107.1
Cc1ccc(-c2nnc(Nc3ccc(O)cc3)c3ccccc23)cc1S(=O)(=O)NCCO	·	134.7	106.4	124.4	115.9
COc1cccc(N2CCN(C(=O)c3ccc(-c4ccccc4)cc3)CC2)c1	·	243.8	78.7	·	·
CCCc1c(NC(=O)Nc2ccc(F)cc2)cnn1-c1ccccc1	7.0	248.7	60.5*	120.5	107.8
Cc1cccc(C)c1OCC(=O)NCc1ccccc1	·	80.8	46.2*	110.5	110.9
COCC(C)Nc1ncnc2c1cnn2-c1ccc(Cl)cc1 (stereo not given)	·	173.0	106.8	89.3	92.7
CCN(CC)S(=O)(=O)c1ccc(N2CCCC2)c(NS(=O)(=O)c2ccccc2)c1	-1.8	185.1	72.2	·	·
O=c1c(Cl)c(O)c2cccc3c4ccccc4n1c23	-9.0	574.6	143.6	·	·
CCCn1c(=O)c(C(=O)NCc2ccc(OC)c(OC)c2)c(O)c2ccccc21	8.1	237.8	62.7*	108.7	108.4
O=C(NCCN1C(=O)S/C(=C\c2ccccc2F)C1=O)C1=COCCO1	·	191.5	90.0	·	·
O=C(OCN1C(=O)c2ccccc2C1=O)c1cccnc1SC(F)F	·	452.1	93.0	·	·
SMILES	S1P3 antagonist	T cell modulator	Yeast superoxide	Superoxide pick	DHE fluor count
CCn1c(=O)c(C(=O)NCc2ccc(OC)c(OC)c2)c(O)c2ccccc21	-0.1	420.1	95.8	·	·
COc1ccc(-c2nnc(NC(=O)c3ccc(S(=O)(=O)N(C)CC4CCCO4)cc3)o2)c(OC)c1 (stereo not given)	·	306.8	100.0	93.7	97.0
COc1ccc(OCc2nc3c4c(ncn3n2)-c2ccccc2CC42CCCC2)cc1	3.7	259.6	117.5	·	·
COc1ccccc1NS(=O)(=O)c1ccc(C)c(NC(=O)C2CCCO2)c1 (stereo not given)	·	245.6	100.6	·	·
CCOC(=O)N1CCC(NC(=O)CC2C(=O)NCCN2Cc2ccccc2)CC1 (stereo not given)	·	671.3	95.0	·	·
c1ccc(-n2ncc3c(NCc4ccco4)ncnc32)cc1	5.5	257.4	87.5	90.1	90.5
CCCn1c(=O)c(C(=O)NNC(=O)c2ccc(Cl)cc2Cl)c(O)c2ccccc21	·	152.4	59.6*	106.5	105.1
OC(CN1CCOCC1)Cn1c2c(c3ccccc31)CCCC2 (stereo not given)	·	258.6	111.7	·	·
CCOc1ccccc1NC(=O)C(OC(=O)c1cnccn1)c1ccccc1 (stereo not given)	·	454.9	94.5	·	·
CN(C)S(=O)(=O)c1ccc(C(=O)OCn2nnc3ccccc3c2=O)cc1	·	194.7	65.2*	103.2	90.7
C=CCN(CC=C)CC(O)Cn1c2ccccc2c2ccccc21 (stereo not given)	·	423.4	96.6	92.1	98.1
C=CCOn1c(=O)c(-c2cccs2)[n+]([O-])c2ccccc21	·	832.8	61.7*	92.3	110.3
CCCCNc1ncnc2c1cnn2-c1ccccc1	32.0	261.0	109.5	104.7	108.0
COc1ccccc1NS(=O)(=O)c1ccc(C(=O)Nc2ncccc2O)cc1	·	347.8	121.7	·	·
O=C(Cc1ccccc1F)Nc1cc(S(=O)(=O)N2CCOCC2)ccc1N1CCOCC1	·	279.5	75.1	·	·
CC(C)Cn1c(=S)[nH]c2cc(C(=O)O)ccc2c1=O	-5.8	85.2	106.3	·	·
COc1cc(OC)c(N2CC(C(=O)NCCC3=CCCCC3)CC2=O)cc1Cl (stereo not given)	·	217.9	94.6	·	·
CCc1nc(NC(C)(C)C)c2cnn(-c3ccccc3)c2n1	3.6	74.6	94.6	100.7	96.6
COc1ccccc1NS(=O)(=O)c1cccc(C(=O)N2CC(C)OC(C)C2)c1 (stereo not given)	·	421.3	98.0	·	·
Cc1ccc(C)c(NC(=S)NNC(=O)c2csc3c2CCCC3)c1	·	466.1	99.7	·	·
COc1ccc(C(=O)NCCCNC(=O)c2ccccn2)cc1Br	·	615.6	89.0	·	·
CCN(CC)S(=O)(=O)c1ccc(N2CCCC2)c(NC(=O)Cc2ccccc2)c1	5.7	376.3	39.7*	110.4	108.0
COc1ccc(NS(=O)(=O)c2ccc(OC)c(OC)c2)cc1OC	-2.5	614.7	96.4	·	·
O=C(COc1ccc(Cl)cc1)NCc1n[nH]c(=O)c2ccccc12	·	204.7	109.3	·	·
O=C(CC(Cc1ccccc1)C(=O)O)Nc1ccccc1 (stereo not given)	·	72.1	50.0*	94.4	91.5
SMILES	S1P3 antagonist	T cell modulator	Yeast superoxide	Superoxide pick	DHE fluor count
OC(CN1CCOCC1)Cn1c2ccccc2c2ccccc21 (stereo not given)	·	24.1	43.8*	97.0	105.3
Cc1ccc(C2(c3ccc(C)cc3)CC2C(=O)NC(C)C)cc1 (stereo not given)	·	155.0	94.7	·	·
COc1ccc(C(=O)CN2C(=O)c3ccccc3C2=O)c(OC)c1	·	346.1	62.6*	117.6	117.4
Cc1ccc2cc(CN(c3ccccc3C)S(=O)(=O)c3ccccc3)c(=O)[nH]c2c1	·	362.7	101.2	·	·
COc1ccc(C(=O)N2CCN(c3cccc(Cl)c3)CC2)cc1	·	392.6	100.6	98.3	107.9
CC(C)=NNc1nc2sc3c(c2c(=O)[nH]1)CC(C)(C)OC3	24.6	231.1	50.0*	95.4	91.5
OCCNCC(O)Cn1ccc2ccccc21 (stereo not given)	-23.4	360.2	110.7	·	·
CCOc1cc(C(=O)OCC(=O)Nc2ccc(SC(F)F)cc2)cc(OCC)c1OCC	-6.7	224.6	39.4*	105.1	101.7
O=C(COc1ccccc1)NCc1ccccc1	·	300.3	93.2	·	·
CC1CCCN(S(=O)(=O)c2ccc(C(=O)Nc3nnc(-c4ccccn4)o3)cc2)C1 (stereo not given)	-1.6	140.4	74.0	·	·
CC(=O)OCC(=O)Nc1ccc(SC(F)F)cc1	-12.2	448.5	93.3	·	·
COc1ccc(NC(=O)N2CCc3ccccc3C2)cc1	·	596.4	52.4*	101.0	101.7
